We go through 22 compounds from ChEMBL document CHEMBL4371071, “Muscarinic agonist, (±)-quinuclidin-3-yl-(4-fluorophenethyl)(phenyl)carbamate: High affinity, but low subtype selectivity for human M1 - M5 muscarinic acetylcholine receptors” (Bioorg Med Chem Lett, 2019).

Test [1] addresses T1, Muscarinic acetylcholine receptor M3 (Homo sapiens, UniProt P20309). The experiment in a line: Displacement of [3H]NMS from human M3 AChR expressed in CHO cell membranes after 1 to 2 hrs by liquid scintillation spectrometry method. Type of test: cell-based. A general note: In a radioligand displacement assay an active substance lowers the binding of a labelled ligand.
Target sequence in this assay (P20309 whole entry): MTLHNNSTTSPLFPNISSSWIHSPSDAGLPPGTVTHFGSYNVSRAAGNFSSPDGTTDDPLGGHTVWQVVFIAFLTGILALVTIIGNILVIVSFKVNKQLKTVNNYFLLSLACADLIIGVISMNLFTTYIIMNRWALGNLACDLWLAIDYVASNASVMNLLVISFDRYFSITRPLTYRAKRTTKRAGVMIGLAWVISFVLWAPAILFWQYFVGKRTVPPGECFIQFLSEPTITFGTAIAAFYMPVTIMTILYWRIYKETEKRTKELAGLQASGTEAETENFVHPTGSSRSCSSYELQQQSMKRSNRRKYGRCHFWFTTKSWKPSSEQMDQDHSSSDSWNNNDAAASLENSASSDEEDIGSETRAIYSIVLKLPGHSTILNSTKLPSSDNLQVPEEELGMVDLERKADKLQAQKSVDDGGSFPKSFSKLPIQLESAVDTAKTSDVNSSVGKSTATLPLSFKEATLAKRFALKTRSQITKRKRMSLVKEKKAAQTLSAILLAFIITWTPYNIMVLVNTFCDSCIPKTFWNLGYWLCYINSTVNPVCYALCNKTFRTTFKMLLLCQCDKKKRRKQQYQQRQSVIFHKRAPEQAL
Test [2] addresses T2, Muscarinic acetylcholine receptor M5 (Homo sapiens) (UniProt P08912).
T2 sequence (whole entry): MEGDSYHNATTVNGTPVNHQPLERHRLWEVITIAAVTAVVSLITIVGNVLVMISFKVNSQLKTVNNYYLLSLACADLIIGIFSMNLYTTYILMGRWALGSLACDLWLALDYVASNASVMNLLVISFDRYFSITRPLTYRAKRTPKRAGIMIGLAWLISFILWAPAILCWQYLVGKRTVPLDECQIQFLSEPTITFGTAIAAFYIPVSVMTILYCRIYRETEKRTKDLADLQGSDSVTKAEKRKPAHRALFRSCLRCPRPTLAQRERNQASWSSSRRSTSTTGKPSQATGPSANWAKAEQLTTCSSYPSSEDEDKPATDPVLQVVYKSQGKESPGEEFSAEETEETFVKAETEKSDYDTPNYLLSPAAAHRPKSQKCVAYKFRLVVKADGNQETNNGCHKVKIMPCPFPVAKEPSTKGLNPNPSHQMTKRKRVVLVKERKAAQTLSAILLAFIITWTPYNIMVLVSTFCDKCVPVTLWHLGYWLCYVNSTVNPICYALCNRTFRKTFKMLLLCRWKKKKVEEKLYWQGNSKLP
In words: Displacement of [3H]NMS from human M5 AChR expressed in CHO cell membranes at 100 uM after 1 to 2 hrs by liquid scintillation spectrometry method relative to control. Summed up:
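CHO membranes expressing human M5 (10 µg protein/well) with 0.3 nM [3H]NMS and analog (1 nM–100 µM) in 50 mM Tris-HCl pH 7.4, 2 h at 25 °C. […] Filtered on GF/B, counted by scintillation. IC50 converted to Ki; three independent experiments in duplicate.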

The target in test [3] is T3, Muscarinic acetylcholine receptor M5 (Homo sapiens, UniProt P08912).
T3 sequence (P08912 whole entry): T2 sequence (whole entry)
The experiment in a line: Displacement of [3H]NMS from human M5 AChR expressed in CHO cell membranes after 1 to 2 hrs by liquid scintillation spectrometry method. In a few lines: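 CHO membranes expressing human M5 (10 µg protein/well) with 0.3 nM [3H]NMS and analog (1 nM–100 µM) in 50 mM Tris-HCl pH 7.4, 2 h at 25 °C. Filtered on GF/B, counted by scintillation. IC50 converted to Ki; three independent experiments in duplicate.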

Test [4] deals with T4, Muscarinic acetylcholine receptor M1 (Homo sapiens) (UniProt P11229).
T4 sequence (whole entry): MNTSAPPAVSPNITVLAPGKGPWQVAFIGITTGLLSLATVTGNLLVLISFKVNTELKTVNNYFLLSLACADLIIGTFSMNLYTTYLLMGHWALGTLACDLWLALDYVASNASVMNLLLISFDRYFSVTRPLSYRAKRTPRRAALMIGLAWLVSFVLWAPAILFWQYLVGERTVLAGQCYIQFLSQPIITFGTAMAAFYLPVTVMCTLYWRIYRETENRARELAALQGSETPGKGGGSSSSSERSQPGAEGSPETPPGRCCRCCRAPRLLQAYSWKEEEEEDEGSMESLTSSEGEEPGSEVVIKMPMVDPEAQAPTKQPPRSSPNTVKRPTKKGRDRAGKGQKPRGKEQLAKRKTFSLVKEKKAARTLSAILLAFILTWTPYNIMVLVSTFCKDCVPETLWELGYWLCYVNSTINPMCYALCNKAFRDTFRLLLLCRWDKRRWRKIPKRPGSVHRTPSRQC
Particulars: CHO, at 100 µM.

Test [5] addresses T1, Muscarinic acetylcholine receptor M3. Particulars: CHO, at 100 µM.
Target sequence in this assay (P20309 whole entry, looked up): as the sequence (P20309 whole entry) above
Another test is filed under the species Homo sapiens. The experiment in a line: Selectivity ratio of Ki for displacement of [3H]NMS from human M1 AChR expressed in CHO cell membranes to Ki for displacement of [3H]NMS from human M5 AChR expressed in CHO cell membranes.
In test [6] the target is T5, Muscarinic acetylcholine receptor M1 (Homo sapiens, UniProt P11229).
T5 sequence (P11229 whole entry): T4 sequence (whole entry)
The experiment in a line: Displacement of [3H]NMS from human M1 AChR expressed in CHO cell membranes after 1 to 2 hrs by liquid scintillation spectrometry method. Type of test: cell-based.

As a reminder, the Ki is a measure of affinity in units of concentration, obtained from inhibition or displacement. Read a low Ki as a stronger hold on the target. For the compound `COc1ccc(COC(=O)N(c2ccccc2)C2CN3CCC2CC3)cc1` (stereo not drawn), the Ki turned out to be 1.15 µM in test [1], 0.47 µM in test [3] and 0.71 µM in test [6]. Further, the Imax in test [2] was 97.1%; in test [4], 97.9%; in test [5], 95.7%. In addition, the Ratio Ki in the test listed under Homo sapiens came to 1.5.
`COc1ccc(CCOC(=O)N(c2ccccc2)C2CN3CCC2CC3)cc1` (stereo not drawn): the Ki was determined as 0.42 µM in test [1], 0.23 µM in test [3] and 0.76 µM in test [6]. Also, the Imax amounted to 98.9% in test [2], 98.4% in test [4] and 99.3% in test [5]. Moreover, in the test listed under Homo sapiens, the Ratio Ki was determined as 3.3.
For the compound `COc1ccc(CCN(C(=O)OC2C[C@H]3CC[C@H](C2)N3C)c2ccccc2)cc1OC` (stereo partly drawn), the Ki in test [1] is 2.8 µM; in test [3] it was 1.37 µM; in test [6], 1.87 µM. The Imax in test [2] was found to be 95.9%; in test [4], 95.3%; in test [5], 88.8%. In the test listed under Homo sapiens, the Ratio Ki came to 1.4.
As to `COc1ccc(CCCOC(=O)N(c2ccccc2)C2CN3CCC2CC3)cc1` (stereo not drawn), the results for the Ki in test [1], in test [3] and in test [6] were 0.39 µM, 0.64 µM and 0.59 µM, respectively. Further, the Imax is 99.5% in test [2], 98.5% in test [4] and 96.8% in test [5]. For the same compound, the Ratio Ki in the test listed under Homo sapiens is 0.9.
Turning to `COc1ccc(CCN(C(=O)OC2C[C@H]3CC[C@H](C2)N3C)c2ccccc2)cc1` (stereo partly drawn), the Ki was 0.27 µM in test [1], 0.24 µM in test [3] and 0.35 µM in test [6]. Also, the values for the Imax in test [2], in test [4] and in test [5] were 97.9%, 99.7% and 98.9%, respectively. Moreover, the Ratio Ki in the test filed under Homo sapiens came to 1.5.
For the compound `O=C(OCCc1ccccc1)N(c1ccccc1)C1CN2CCC1CC2` (stereo not drawn), the inhibitory constant (Ki) in test [1] turned out to be 0.3 µM; in test [3] it was 0.26 µM; in test [6], 0.79 µM. The Imax in test [2] is 96.9%; in test [4], 88.5%; in test [5] it was 99.1%. Further, the Ratio Ki in the test listed under Homo sapiens amounted to 3.
`COc1ccc(CCN(C(=O)OC2CCCN(C)C2)c2ccccc2)cc1OC` (stereo not drawn): the values for the inhibitory constant (Ki) in test [1], in test [3] and in test [6] were 4.36 µM, 4.49 µM and 4.3 µM, respectively. Besides, the Imax worked out at 89.2% in test [2], 94.3% in test [4] and 85.6% in test [5]. For the same compound, the Ratio Ki in the test listed under Homo sapiens was 1.
Take `O=C(OCCCc1ccc(F)c(F)c1)N(c1ccccc1)C1CN2CCC1CC2` (stereo not drawn): the Ki in test [1] amounted to 0.22 µM; in test [3], 0.1 µM; in test [6], 0.3 µM. Besides, the results for the Imax in test [2], in test [4] and in test [5] were 99.4%, 100% and 99.5%, respectively. Further, the Ratio Ki in the test listed under Homo sapiens turned out to be 3.
`O=C(OCCc1ccc(Cl)c(Cl)c1)N(c1ccccc1)C1CN2CCC1CC2` (stereo not drawn): the Ki was found to be 0.26 µM in test [1], 0.08 µM in test [3] and 0.37 µM in test [6]. The Imax in test [2] amounted to 98.8%; in test [4], 99.9%; in test [5], 99.8%. The Ratio Ki in the test filed under Homo sapiens turned out to be 4.5.
For `O=C(OCCc1ccc2c(c1)OCO2)N(c1ccccc1)C1CN2CCC1CC2` (stereo not drawn), the Ki turned out to be 0.29 µM in test [1], 0.24 µM in test [3] and 0.63 µM in test [6]. Also, the figures for the Imax in test [2], in test [4] and in test [5] were 97.1%, 99.6% and 98%, respectively. The Ratio Ki in the test listed under Homo sapiens is 2.6.
As to `CN1CCCC(OC(=O)N(CCc2ccc(F)cc2)c2ccccc2)C1` (stereo not drawn), the Ki in test [1] was 0.35 µM; in test [3], 0.15 µM; in test [6], 0.12 µM. For the same compound, the Imax in test [2] came out at 99.9%; in test [4], 99.9%; in test [5], 99%. Moreover, the Ratio Ki in the test filed under Homo sapiens was determined as 0.8.
As to `Cc1ccc(CCCOC(=O)N(c2ccccc2)C2CN3CCC2CC3)cc1F` (stereo not drawn), the Ki was 0.13 µM in test [1], 0.13 µM in test [3] and 0.2 µM in test [6]. The Imax in test [2] is 99.9%; in test [4], 100%; in test [5], 100%. For the same compound, the Ratio Ki in the test filed under Homo sapiens came out at 1.5.
In turn, `CN1[C@@H]2CC[C@H]1C[C@@H](OC(=O)C(CO)c1ccccc1)C2` (stereo partly drawn) gave an Imax in test [2] of 96.7%.
In the case of `COc1ccc(COC(=O)N(c2ccccc2)C2CN3CCC2CC3)cc1OC` (stereo not drawn), the Ki in test [1] came to 1.02 µM; in test [3] it was 0.55 µM; in test [6], 0.77 µM. The results for the Imax in test [2], in test [4] and in test [5] were 98.7%, 96.8% and 95.4%, respectively. The Ratio Ki in the test filed under Homo sapiens was determined as 1.4.
In the case of `COc1ccc(CCN(C(=O)OC2CCCN(C)C2)c2ccccc2)cc1` (stereo not drawn), the Ki in test [1] turned out to be 1.32 µM; in test [3], 1.05 µM; in test [6], 0.69 µM. The Imax amounted to 97.7% in test [2], 98.6% in test [4] and 96.2% in test [5]. Besides, the Ratio Ki in the test filed under Homo sapiens is 0.7.
As for `COc1ccc(CCCOC(=O)N(c2ccccc2)C2CN3CCC2CC3)cc1OC` (stereo not drawn), the Ki in test [1] is 1.56 µM; in test [3], 1.61 µM; in test [6], 1.46 µM. The Imax came out at 99% in test [2], 97.1% in test [4] and 96.3% in test [5]. The Ratio Ki in the test filed under Homo sapiens is 0.9.
Turning to `COc1ccc(CCN(C(=O)OC2CCN(C)CC2)c2ccccc2)cc1`, the results for the Ki in test [1], in test [3] and in test [6] were 0.57 µM, 0.19 µM and 0.28 µM, respectively. Besides, the Imax in test [2] was determined as 99.7%; in test [4] it was 99.8%; in test [5], 99.7%. In addition, the Ratio Ki in the test filed under Homo sapiens is 1.5.
In the case of `O=C(OCCCc1ccccc1)N(c1ccccc1)C1CN2CCC1CC2` (stereo not drawn), the Ki in test [1] came to 0.55 µM; in test [3], 0.26 µM; in test [6] it was 0.78 µM. The Imax came to 95.7% in test [2], 99.1% in test [4] and 98.9% in test [5]. In addition, in the test listed under Homo sapiens, the Ratio Ki is 3.
On to `COc1ccc(CCN(C(=O)OC2CCN(C)CC2)c2ccccc2)cc1OC`, for which the Ki worked out at 1.28 µM in test [1], 0.38 µM in test [3] and 0.77 µM in test [6]. Moreover, the results for the Imax in test [2], in test [4] and in test [5] were 96.5%, 99% and 96.6%, respectively. In the test listed under Homo sapiens, the Ratio Ki turned out to be 2.
For `COc1ccc(CCCOC(=O)N(c2ccccc2)C2CN3CCC2CC3)cc1F` (stereo not drawn), the Ki in test [1] amounted to 0.25 µM; in test [3] it was 0.26 µM; in test [6], 0.43 µM. The Imax in test [2] worked out at 99.4%; in test [4] it was 100%; in test [5], 99.8%. In addition, the Ratio Ki in the test filed under Homo sapiens was found to be 1.7.
Turning to `COc1ccc(CCOC(=O)N(c2ccccc2)C2CN3CCC2CC3)cc1OC` (stereo not drawn), the Ki in test [1] is 2.76 µM; in test [3] it was 3.49 µM; in test [6] it was 6.98 µM. The Imax came to 94% in test [2], 90.6% in test [4] and 85.9% in test [5]. The Ratio Ki in the test listed under Homo sapiens came out at 2.
As to `CN1CCC(OC(=O)N(CCc2ccc(F)cc2)c2ccccc2)CC1`, the Ki in test [1] worked out at 0.14 µM; in test [3], 0.06 µM; in test [6] it was 0.07 µM. Besides, the Imax in test [2], in test [4] and in test [5] was 100% throughout. Also, in the test filed under Homo sapiens, the Ratio Ki was 1.2.
